Results on 6 compounds are retold here after ChEMBL document CHEMBL1157464, “1-[(3-Aryloxy-3-aryl)propyl]-1H-imidazoles, new imidazoles with potent activity against Candida albicans and dermatophytes. Synthesis, structure-activity relationship, and molecular modeling studies” (J Med Chem, 2008).

For orientation: MFC means the lowest tested concentration that kills the fungus rather than only halting it. The MIC is the lowest concentration that inhibits growth of the organism. As usually defined, the MIC50 is the lowest concentration that inhibits either 50% of growth or 50% of the strains tested, depending on the study. One may read the MIC90 as an inhibitory concentration at the 90% level, which refers to growth in some studies and to a panel of isolates in others. For orientation: CC50 means the concentration that lowers cell viability or growth by half.

Data set [1] deals with Candida parapsilosis. Nature of the data set: Antifungal activity against Candida parapsilosis ATCC 22019 at 35 degC after 48 hrs by broth microdilution test. It is filed as functional. To be noted: Lodderomyces parapsilosis, ATCC 22019, 48 h; for MFC: read-out: MFC; for MIC: read-out: MIC. In short, it runs like this:
(§1)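 Broth microdilution per NCCLS M27-A2. Stocks in 100% DMSO, diluted in RPMI 1640 with 0.165 M MOPS at pH 7.0; final range 0.25–128 µg/mL. Inoculum 1000–5000 cells/mL from SDA subcultures. […] C. parapsilosis ATCC22019 served as QC strain.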
(In general: In broth dilution the organism is exposed to a series of concentrations in liquid medium.)

For data set [2], the system named is Candida albicans. Nature of the data set: Antifungal activity against Candida albicans ATCC 10261 at 35 degC after 48 hrs by broth microdilution test. To be noted: Candida albicans, ATCC 10261, 48 h; for MIC: read-out: MIC; for MIC50: read-out: MIC50; for MIC90: read-out: MIC90. It is filed as functional. An outline of the steps:
as §1

In data set [3] the test system is Candida albicans. Nature of the data set: Antifungal activity against Candida albicans ATCC 10261 at 35 degC after 48 to 96 hrs by broth microdilution test. The class given is functional. The settings on record: for MFC: Candida albicans, ATCC 10261, read-out: MFC. An outline of the steps:
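Minimal fungicidal concentration for Candida. […] MFC is the lowest concentration allowing fewer than two colonies (99% killing).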

Data set [4] is described as follows: Cytotoxicity against human U937 cells assessed as reduction of cell viability after 24 hrs by MTT assay. The class given is cell-based, U-937. In short, it runs like this:
(§2)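 U937 and K562 cells, from ATCC, plated at 5 × 10^4/mL in phenol-red-free RPMI-1640 with 20% FBS and penicillin/streptomycin. Compounds added 2 h later at 25–100 µg/mL, then 24 h at 37 °C. MTT at 1 mg/mL for 3 h, formazan dissolved in isopropanol with 0.1 N HCl, absorbance read at 570 nm. CC50 is the concentration reducing viability by 50% versus the drug-free control.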
(In general: Tetrazolium dyes change colour on reduction, which living cells bring about.)

Data set [5] in a line: Cytotoxicity against human K562 cells after assessed as reduction of cell viability 24 hrs by MTT assay. It is filed as cell-based. In short, it runs like this:
as §2

Data set [6] deals with Candida albicans. Nature of the data set: Antifungal activity against fluconazole-resistant Candida albicans isolated from oropharyngeal or vaginal disease patient after 48 hrs by broth microdilution test. The class given is functional.
Data set [7] has as its system Candida albicans. Nature of the data set: Antifungal activity against fluconazole-sensitive Candida albicans Fe40 at 35 degC after 48 hrs by broth microdilution test. The class given is functional. In short, it runs like this:
as §1

For data set [8], the system named is Arthrodermataceae. Nature of the data set: Antifungal activity against dermatophytes at 28 degC after 7 days by broth microdilution test. The class given is functional. To be noted: 168 h. In short, it runs like this: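 Ten clinical isolates (two M. canis, five M. gypseum, three T. mentagrophytes) tested by NCCLS M38-A broth microdilution in MOPS-buffered RPMI 1640, pH 7.0, over 0.25–128 µg/mL. Conidial/hyphal suspension from PDA slants (28 °C, 7 days) adjusted to 65–70% transmittance at OD530, then diluted 1:50.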

Data set [9] concerns Arthrodermataceae. Nature of the data set: Antifungal activity against dermatophytes at 28 degC after 5 days by broth microdilution test. To be noted: for MFC: Arthrodermataceae.
For data set [10], the system named is Arthrodermataceae. Nature of the data set: Antifungal activity against dermatophytes at 28 degC after 48 to 96 hrs by broth microdilution test.

Molecules are shown by their SMILES. ≈ marks a conversion by molar mass, not a printed value. Where only a bound is given, the exact number is not on record here.

As for `Clc1ccc(OC(CCn2ccnc2)c2ccc(Cl)cc2)cc1` (stereo not drawn), in data set [1], the minimum fungicidal concentration (MFC) came out at 8 µg/mL (≈ 23 µM) and the minimum inhibitory concentration (MIC) came to 4 µg/mL (≈ 11.5 µM). Also, in [2], the minimum inhibitory concentration (MIC) turned out to be 5.5 µg/mL (≈ 15.8 µM), the MIC50 is 4 µg/mL (≈ 11.5 µM) and the MIC90 was found to be 8 µg/mL (≈ 23 µM). Also, in data set [3], the MFC50 was 16 µg/mL (≈ 46.1 µM), the MFC90 worked out at 32 µg/mL (≈ 92.2 µM) and the minimum fungicidal concentration (MFC) came out at 21.5 µg/mL (≈ 61.9 µM). In [4], the half-maximal cytotoxic concentration (CC50) at 24 h was found to be 327 µM. In addition, in data set [5], the CC50 at 24 h was 265 µM. Further, the MIC in [6] turned out to be 8 µg/mL (≈ 23 µM). The compound also yielded an MIC in [7] of 4 µg/mL (≈ 11.5 µM).
With `Cc1ccc(C(CCn2ccnc2)Oc2cc(Cl)cc(Cl)c2)cc1` (stereo not drawn), the MFC in [1] came out at 8 µg/mL (≈ 22.1 µM); in data set [3], 34.6 µg/mL (≈ 95.8 µM); in [9], 14.4 µg/mL (≈ 39.9 µM). Also, the values for the minimum inhibitory concentration (MIC) in data set [1], in [2] and in data set [8] were 1 µg/mL (≈ 2.77 µM), 11.9 µg/mL (≈ 32.9 µM) and 5.6 µg/mL (≈ 15.5 µM), respectively. In addition, the results for the MIC50 in data set [2] and in data set [8] were 16 µg/mL (≈ 44.3 µM) and 4 µg/mL (≈ 11.1 µM), respectively. Further, the MIC90 stood at 16 µg/mL (≈ 44.3 µM) in [2] and 8 µg/mL (≈ 22.1 µM) in data set [8]. In addition, the MFC50 in data set [3] and in [10] was 16 µg/mL (≈ 44.3 µM) each time. Further, the MFC90 in [3] stood at 64 µg/mL (≈ 177 µM); in data set [9], 16 µg/mL (≈ 44.3 µM). For the same compound, the results for the CC50 at 24 h in data set [4] and in [5] were 160 µM and 98 µM, respectively.
Consider `Clc1ccc(C(CCn2ccnc2)Oc2cc(Cl)cc(Cl)c2)cc1` (stereo not drawn), for which the MFC in [1] turned out to be 4 µg/mL (≈ 10.5 µM); in data set [3], 16.5 µg/mL (≈ 43.2 µM); in data set [9], 10 µg/mL (≈ 26.2 µM). Further, the figures for the MIC in data set [1], in data set [2] and in [8] were 1 µg/mL (≈ 2.62 µM), 7.7 µg/mL (≈ 20.2 µM) and 5 µg/mL (≈ 13.1 µM), respectively. Moreover, the figures for the MIC50 in [2] and in [8] were 8 µg/mL (≈ 21 µM) and 4 µg/mL (≈ 10.5 µM), respectively. Further, the results for the MIC90 in data set [2] and in data set [8] were 16 µg/mL (≈ 41.9 µM) and 8 µg/mL (≈ 21 µM), respectively. In addition, the MFC50 in data set [3] worked out at 16 µg/mL (≈ 41.9 µM); in data set [10], 8 µg/mL (≈ 21 µM). Further, the MFC90 in data set [3] and in [9] was 16 µg/mL (≈ 41.9 µM) each time. Also, the CC50 at 24 h was found to be 180 µM in [4] and 135 µM in [5].
With `c1ccc(OC(CCn2ccnc2)c2ccccc2)cc1` (stereo not drawn), the figures for the MFC in [1], in data set [3] and in data set [9] were 32 µg/mL (≈ 115 µM), 83.2 µg/mL (≈ 299 µM) and 56.5 µg/mL (≈ 203 µM), respectively. The MIC in data set [1] turned out to be 16 µg/mL (≈ 57.5 µM); in data set [2] it was 62.7 µg/mL (≈ 225 µM); in data set [8], 24.1 µg/mL (≈ 86.6 µM). Also, the MIC50 in data set [2] was 32 µg/mL (≈ 115 µM); in [8], 16 µg/mL (≈ 57.5 µM). Also, the results for the MIC90 in data set [2] and in data set [8] were 128 µg/mL (≈ 460 µM) and 32 µg/mL (≈ 115 µM), respectively. For the same compound, the MFC50 in data set [3] and in [10] was 64 µg/mL (≈ 230 µM) in each case. Moreover, the figures for the MFC90 in data set [3] and in [9] were 128 µg/mL (≈ 460 µM) and 64 µg/mL (≈ 230 µM), respectively. The figures for the cytotoxic concentration (CC50) at 24 h in data set [4] and in data set [5] were 201 µM and 220 µM, respectively.
For `Clc1ccc(C(CCn2ccnc2)Oc2c(Cl)cccc2Cl)cc1` (stereo not drawn), the MFC is 4 µg/mL (≈ 10.5 µM) in data set [1] and 14.7 µg/mL (≈ 38.5 µM) in data set [3]. Also, the minimal inhibitory concentration (MIC) in [1] was found to be 1 µg/mL (≈ 2.62 µM); in data set [2], 5 µg/mL (≈ 13.1 µM); in data set [6], 6.8 µg/mL (≈ 17.8 µM); in [7], 2 µg/mL (≈ 5.24 µM). Also, the MIC50 in data set [2] amounted to 2 µg/mL (≈ 5.24 µM). Besides, the MIC90 in [2] is 8 µg/mL (≈ 21 µM). Moreover, the MFC50 in data set [3] came out at 8 µg/mL (≈ 21 µM). In addition, the MFC90 in data set [3] came to 16 µg/mL (≈ 41.9 µM). Also, the cytotoxic concentration (CC50) at 24 h in [4] was 271 µM; in data set [5], 135 µM.
`CCC(C)n1ncn(-c2ccc(N3CCN(c4ccc(OC[C@@H]5CO[C@@](Cn6cncn6)(c6ccc(Cl)cc6Cl)O5)cc4)CC3)cc2)c1=O` (stereo partly drawn) [ITRACONAZOLE]: the MFC is 0.25 µg/mL (≈ 0.354 µM) in [1], > 1 µg/mL in [3] and 1.4 µg/mL (≈ 1.98 µM) in data set [9]. The minimal inhibitory concentration (MIC) in data set [1] is 0.06 µg/mL (≈ 0.085 µM); in data set [2] it was 0.5 µg/mL (≈ 0.709 µM); in data set [6], 16 µg/mL (≈ 22.7 µM); in [7], 0.031 µg/mL (≈ 0.0439 µM); in data set [8] it was 0.14 µg/mL (≈ 0.198 µM). Further, the MIC50 in data set [2] was 0.5 µg/mL (≈ 0.709 µM); in data set [8], 0.125 µg/mL (≈ 0.177 µM). In addition, the figures for the MIC90 in data set [2] and in data set [8] were 1 µg/mL (≈ 1.42 µM) and 0.25 µg/mL (≈ 0.354 µM), respectively. Also, the results for the MFC50 in [3] and in data set [10] were >1 µg/mL and 1 µg/mL (≈ 1.42 µM), respectively. The MFC90 in data set [3] is >1 µg/mL; in data set [9], 2 µg/mL (≈ 2.83 µM).
